System: MS2 coat protein
Assay: apparent Kd, MS2 coat protein; higher = weaker binding; RNA-MaP array; FMN 200 µM where present
Method in brief: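 Stalled E. coli RNA polymerase produced the designs on Illumina sequencing-chip clusters. SNAP-549-labelled MS2 coat protein was added from 0.7 or 1.5 nM, doubling to 3 µM, without and then with constant ligand, in 100 mM Tris-HCl pH 7.5, 80 mM KCl, 4 mM MgCl2, BSA, DTT, yeast tRNA and Tween-20. The apparent Kd is the median of filtered per-cluster fits of green signal normalised to red-channel RNA signal and control-cluster median Fmax.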

[1] = designed as: ON switch for flavin mononucleotide, no ligand
[2] = ligand present: flavin mononucleotide, designed as: ON switch for flavin mononucleotide
[3] = designed as: OFF switch for flavin mononucleotide, no ligand
[4] = ligand present: flavin mononucleotide, designed as: OFF switch for flavin mononucleotide

In the case of “GCAAAGCCUGACAUGAGGAUCACCCAUGUUAGAUUGUUAUGUCAGGAUAUUGUCUAGCCACUAGACAAGAAGGGAUGCUUUGCU”, the “apparent Kd” value [1] is reported as 384 nM and the “apparent Kd” value [2] is reported as 32.9 nM.
For “AAAAAACAUGAGGAUCACCCAUGUCCUCGGACAUGAGGAUAUGUACAGACUUCGGUCUGUACAGAAGGCAUGUCAA”, the “apparent Kd” value [1] was 658 nM and the “apparent Kd” value [2] was 585 nM.
In the case of “CUAGCUAUCGGAGGAUAUUCAUAGCCGAAAGGCACAUGAGGAUCACCCAUGUGCGGAAACGCUUGGGAGAAGGCCGAUAGCUAG”, the “apparent Kd” value [1] is reported as 25.7 nM and the “apparent Kd” value [2] is reported as 15.2 nM.
In the case of “UCUCGUUUCGCAGGAUAUGCUGGUCGGAAAUAAACCGGCCACAUGAGGAUCACCCAUGUGCCACAGCAGAAGGGUGACACUAGA”, the “apparent Kd” value [1] is reported as 527 nM and the “apparent Kd” value [2] is reported as 53.9 nM.
With “AGGAGGAAUGUAGGAUAUAUAUAUAUAUAUAGGCAAAGCGUAUAUAUAUAUAUAGAAGGACAUGAGGAUCACCCAUGUUUCCCU” the “apparent Kd” value [3] was 9.27 nM and the “apparent Kd” value [4] was 8.99 nM.
With “GGAAACUACGAGAAGGACAUGUGGUCCUUCAGUUACAUGAGGAUCACCCAUGUAGGAUAUCGUAGUUUCAGGAUCGUGAGAUCA” the “apparent Kd” value [3] was 33.2 nM and the “apparent Kd” value [4] was 10.7 nM.
For “GUCAUUUAUGUAGGAUAUGCGAGGCGAGCCUGAGCAGAAGGACAUGAGGAUCACCCAUGUAUUGCGGUUUAUGUUCAGAUCGCU”, the “apparent Kd” value [3] was 16.3 nM and the “apparent Kd” value [4] was 19 nM.
“CGCGGACAAGAGAAGGCCAGACCUCGGAACCUGAGGCACCGCUAGGCAUGGAGGAUAUCUUGACAUGAGGAUCACCCAUGUACU” was tested, and the “apparent Kd” value [1] was 665 nM and the “apparent Kd” value [2] was 33.7 nM.
With “CUUUGAUGAGGAUAUCGAGGUUAGUACAUGAGGAUCACCCAUGUUAUCCAGGUGUCGGAUCGAGAAGGUAUUGGAC” the “apparent Kd” value [4] was 17.5 nM.
In the case of “AACCGACAUGAGGAUCACCCAUGUCAGGAUAUGGACUGACACCGAAAGAGUGGAGGAACCAGAAGGGACUGGGC”, the “apparent Kd” value [3] is reported as 32.4 nM and the “apparent Kd” value [4] is reported as 69.5 nM.
In the case of “AGAUAUGAUGCAGGAUAUCUAUCUUGAAUGAGGAGAGAAGGGCAAGUAGAUAGAUAAGCCUCAUGACAUGAGGAUCACCCAUGU”, the “apparent Kd” value [3] is reported as 14.8 nM and the “apparent Kd” value [4] is reported as 15.2 nM.
“AAUUUGUGAAAAUUACAUGAGGAUCACCCAUGUUAGGGAAUGCAGGAUAUGUGGAAUAUUAUUUAACAGAAGGGCAAUAAUUUU” was tested, and the “apparent Kd” value [1] was 56.3 nM and the “apparent Kd” value [2] was 41.6 nM.
In the case of “GGAUAGGACAGAGGAUAUACGUGCUAGAGAUACUAACAAAAUUUCCUCACAUGAGGAUCACCCAUGUAGAAGGCUGUCCUAUCG”, the “apparent Kd” value [3] is reported as 193 nM and the “apparent Kd” value [4] is reported as 187 nM.
For “GGAGCACAUCAAUACAUGAGGAUCACCCAUGUCGAAUGAUAUGAGGAUAUGCAUCGGAAAACGAUGUAGAAGGCAUAGUGCUCC”, the “apparent Kd” value [1] was 15.6 nM and the “apparent Kd” value [2] was 6.27 nM.
For “CUAAAUCAUGUAGGAUAUGCGUGGCGAAGCUAUGCAGAAGGACAUGAGGAUCACCCAUGUCUUUCCGUCUGCGUACAGACGGAA”, the “apparent Kd” value [3] was 28.6 nM and the “apparent Kd” value [4] was 282 nM.
In the case of “AGAUGACAAAGUCAUCUCGCUUUGACAUGAGGAUCACCCAUGUAGGAUAUAUUACUCAAAGAGUAAUAGAAGGACAUGUUUCUG”, the “apparent Kd” value [3] is reported as 72.7 nM and the “apparent Kd” value [4] is reported as 163 nM.
For “AAAAAACAUGAGGAUCACCCAUGUCAGGAUAUCAUAAAAAAAAAAAAAAAAAAAAAAGUGAGAAGGGACAAAAA”, the “apparent Kd” value [3] was 91.7 nM and the “apparent Kd” value [4] was 71.5 nM.
With “AUCAUGUAAGGAUAUCUUACAUGUGACGAAAGUCACAGUUAAGAGAAGGUACAUGAGGAUCACCCAUGUAUAAC” the “apparent Kd” value [3] was 27.4 nM and the “apparent Kd” value [4] was 54.9 nM.
“UGAGCGACCACAGGAUAUACUUGAGAAGACCGAGUAGAAGGGUGGAAGAGCGUGCAGUGACAUGAGGAUCACCCAUGUGGUUGU” was tested, and the “apparent Kd” value [1] was 107 nM and the “apparent Kd” value [2] was 98.4 nM.
With “AUUAUAUAGACAGGAUAUUGAUUAUUAUUUUAACAUGAGGAUCACCCAUGUAGCCUUAUGUAUAGCAAGAAGGGUCAUUUAUUA” the “apparent Kd” value [3] was 135 nM and the “apparent Kd” value [4] was 206 nM.
“CUACCUUAUGAGAAGGCGAUCAUGAAACAUGAUCGAGGAUAUCAUGUAAACAUGAGGAUCACCCAUGUAUGGGUAUUAUGGUAG” was tested, and the “apparent Kd” value [1] was 331 nM and the “apparent Kd” value [2] was 40.4 nM.
With “AGCAUGUAAGGAUAUGUAACGCGGCUUUCAUUCGCCGUCCCACAGAAGGUACAUGAGGAUCACCCAUGUGCUCC” the “apparent Kd” value [3] was 38.1 nM and the “apparent Kd” value [4] was 87.6 nM.
In the case of “AAAAAGUGAUGGUAGGAUAUUGGAAAAGCCACAUGAGGAUCACCCAUGUCAAAAAACCUAAAAAACAAGAAGGGCUGUUAUAAAAA”, the “apparent Kd” value [1] is reported as 18.5 nM and the “apparent Kd” value [2] is reported as 14.8 nM.
For “ACAUUUAAUACAGGAUAUGUUAGUAUACAGUAGAUUGGUUAUUACACAACAACAGAAGGGUAGAACAUGAGGAUCACCCAUGUA”, the “apparent Kd” value [1] was 85.1 nM and the “apparent Kd” value [2] was 55.3 nM.
For “CUGGUUGUCGUAGGAUAUGUAGGAUAUUCCUACAUGAGGAUCACCCAUGUUCGCAUGGAAGAAGGACAGAAGGACGAUGACCAU”, the “apparent Kd” value [1] was 1020 nM and the “apparent Kd” value [2] was 9.16 nM.
With “UGGUACAUCGGAGGAUAUCAUGUAGAUACAUGAGGAUCACCCAUGUCGUACGAGAGUACGGAGAUUGAGAAGGCCGAUGUACCU” the “apparent Kd” value [1] was 30.7 nM and the “apparent Kd” value [2] was 16.4 nM.
“GGAUCAUAUGUCAGGAUAUGCAGGUCCUUGGAUCUGCAGAAGGGACAUGAGGAUCACCCAUGUCAUGAAGAUCC” was tested, and the “apparent Kd” value [3] was 35.6 nM and the “apparent Kd” value [4] was 202 nM.
With “UGCCGCAACAACACGGCAUCACAUGAGGAUCACCCAUGUUCACAGGAUAUGCGAUAGCCAACGAAGCAGAAGGGUGAUUACUUA” the “apparent Kd” value [1] was 31.9 nM and the “apparent Kd” value [2] was 215 nM.

Reference: the EternaBench riboswitch data
